Test results from ChEMBL document CHEMBL5096174, “The Natural Alkaloid Berberine Can Reduce the Number of Pseudomonas aeruginosa Tolerant Cells” (2021).
Converted amounts (≈) assume the structure as drawn. The source made the active and inactive calls.

Tests used:
Pseudomonas aeruginosa [1] = assay: Bactericidal activity against wild type Pseudomonas aeruginosa K767 assessed as increase in biofilm production at 80 ug/ml incubated overnight by crystal voilet staining based analysis relative to control; type: functional; conditions: dose 80 µg/ml
In short: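 Biofilms grown overnight at 37 °C in flat-bottom microtiter plates in LB with or without berberine 80 µg/mL. Planktonic OD600 recorded; washed sessile phase stained 15 min with 1% crystal violet, dye taken up in 96% ethanol, OD570 read. Output is OD570/OD600. Run in triplicate.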

[2] = Inhibition of efflux pump in wild type Pseudomonas aeruginosa K767 assessed as fold reduction in CFU count in presence of tobramycin incubated for 24 hrs by ethidium bromide efflux assay relative to tobramycin alone; conditions: in the assay text read “by planktonic persistence assay” for “by ethidium bromide efflux assay”
In short: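 Stationary-phase overnight LB cultures (37 °C) exposed to tobramycin 20xMIC alone or with berberine 80 µg/mL for 24 h at 37 °C. At 0, 7 and 24 h, aliquots PBS-washed, 10-fold serially diluted, plated on antibiotic-free CLED agar. CFU counted after 24 h at 37 °C. Biological duplicate.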

Pseudomonas aeruginosa [3] = assay: Bactericidal activity against Pseudomonas aeruginosa K1525 mexY mutant assessed as increase in biofilm production at 80 ug/ml incubated overnight by crystal voilet staining based analysis relative to control; type: functional; conditions: dose 80 µg/ml
In short: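 Biofilms grown overnight at 37 °C in LB with or without berberine 80 µg/mL in flat-bottom microtiter wells. Planktonic phase removed and its OD600 read. Sessile phase washed with water, stained with 1% crystal violet for 15 min, washed, solubilised in 96% ethanol and read at OD570. Values normalised as OD570/OD600. Triplicate.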

Pseudomonas aeruginosa [4] = assay: Antibacterial activity against Pseudomonas aeruginosa NC02 cystic fibrosis assessed as reduction in bacterial growth; type: functional
Pseudomonas aeruginosa [5] = assay: Antibacterial activity against cystic fibrosis isolate Pseudomonas aeruginosa C30 assessed as log reduction in tolerant cell in presence of berberine by broth microdilution method; type: functional
In short: (§1)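 Overnight LB cultures at 37 °C were exposed to tobramycin 20xMIC, alone or with berberine 80 µg/mL, for 24 h at 37 °C. Aliquots were PBS-washed, serially 10-fold diluted and plated on antibiotic-free CLED agar. CFUs were counted after 24 h at 37 °C, before exposure (T0) and at T24. Biological duplicates.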

Pseudomonas aeruginosa [6] = assay: Antibacterial activity against Pseudomonas aeruginosa NC10 cystic fibrosis assessed as tobramycin MIC in presence of berberine; type: functional
In short: (§2)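 Tobramycin MIC by CLSI broth microdilution in the presence of berberine 80 µg/mL.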

Pseudomonas aeruginosa [7] = assay: Antibacterial activity against Pseudomonas aeruginosa K1525 mexY mutant assessed as reduction in bacterial growth rate in presence of berberine; type: functional, organism-based
In short: (§3)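 Overnight LB cultures diluted to OD600 0.1 and shaken at 140 rpm, 37 °C, for 24 h with or without berberine 80 µg/mL. OD600 read at 2, 4, 6, 8 and 24 h. Biological triplicates.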

Pseudomonas aeruginosa [8] = assay: Bactericidal activity against Pseudomonas aeruginosa K1525 mexY mutant persisters assessed as reduction in CFU at 20 times MIC incubated for 24 hrs by planktonic persistance assay; type: functional
In short: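 Stationary-phase (overnight, LB, 37 °C) cultures exposed to tobramycin 20xMIC with or without berberine 80 µg/mL for 24 h at 37 °C. Aliquots taken before exposure and at 24 h, PBS-washed, serially 10-fold diluted and plated on antibiotic-free CLED agar. Surviving CFU counted after 24 h at 37 °C. Biological duplicate.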

Pseudomonas aeruginosa [9] = assay: Antibacterial activity against Pseudomonas aeruginosa NC04 cystic fibrosis assessed as reduction in bacterial growth; type: functional
Pseudomonas aeruginosa [10] = assay: Antibacterial activity against Pseudomonas aeruginosa NC06 cystic fibrosis assessed as tobramycin MIC in presence of berberine; type: functional; in short: as §2
Pseudomonas aeruginosa [11] = assay: Antibacterial activity against cystic fibrosis isolate Pseudomonas aeruginosa C25 assessed as log reduction in tolerant cell in presence of berberine by broth microdilution method; type: functional; in short: as §1
Pseudomonas aeruginosa [12] = assay: Antibacterial activity against clinical isolate Pseudomonas aeruginosa C59 assessed as fold reduction in MIC in presence of berberine by broth microdilution method; type: functional
In short: (§4)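 Tobramycin MIC was determined without and with berberine 80 µg/mL by CLSI broth microdilution. The combination was called synergistic when the MIC with berberine was ≥4 times lower than with tobramycin alone.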

Pseudomonas aeruginosa [13] = assay: Antibacterial activity against Pseudomonas aeruginosa NC04 cystic fibrosis assessed as tobramycin MIC in presence of berberine; type: functional
In short: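 Broth microdilution per CLSI; tobramycin MIC determined with berberine present at 80 µg/mL. Synergy defined as MIC in presence of berberine ≥4 times lower than tobramycin alone.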

Pseudomonas aeruginosa [14] = assay: Antibacterial activity against cystic fibrosis isolate Pseudomonas aeruginosa AR48 assessed as fold reduction in MIC in presence of berberine by broth microdilution method; type: functional; in short: as §4
Pseudomonas aeruginosa [15] = assay: Bactericidal activity against Pseudomonas aeruginosa K1525 mexY mutant assessed as reduction in log increase in tolerant cells at 1000 times MIC measured after 24 hrs; type: functional
In short: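 Biofilms were grown overnight in LB in 35 mm dishes at 37 °C, then held 24 h at 37 °C in LB with tobramycin 1000xMIC, alone or with berberine 80 or 320 µg/mL. Biofilms were detached mechanically at T0 and T24, resuspended in PBS, 10-fold diluted and plated on CLED agar, and CFUs were counted after 24 h at 37 °C. Biological triplicates.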

Pseudomonas aeruginosa [16] = assay: Antibacterial activity against cystic fibrosis isolate Pseudomonas aeruginosa NC06 assessed as reduction in tolerant cell in presence of berberine by broth microdilution method; type: functional; in short: as §1
Pseudomonas aeruginosa [17] = assay: Antibacterial activity against Pseudomonas aeruginosa C61 assessed as log reduction of bacterial population measured after 24 hrs; type: functional; in short: as §1
Pseudomonas aeruginosa [18] = assay: Antibacterial activity against Pseudomonas aeruginosa NC01 cystic fibrosis assessed as tobramycin MIC in presence of berberine; type: functional
In short: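 Broth microdilution per CLSI guidelines, tobramycin MIC determined in presence of berberine 80 μg/mL; strains grown in LB. Combination considered synergistic when MIC with berberine was ≥4 times lower than tobramycin alone.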

Pseudomonas aeruginosa [19] = assay: Antibacterial activity against cystic fibrosis isolate Pseudomonas aeruginosa NC06 assessed as fold reduction in MIC in presence of berberine by broth microdilution method; type: functional; in short: as §4
Pseudomonas aeruginosa [20] = assay: Antibacterial activity against clinical isolate Pseudomonas aeruginosa C84 assessed as fold reduction in MIC in presence of berberine by broth microdilution method; type: functional; in short: as §4
Pseudomonas aeruginosa [21] = assay: Antibacterial activity against Pseudomonas aeruginosa NC02 cystic fibrosis assessed as tobramycin MIC in presence of berberine; type: functional; in short: as §2
Pseudomonas aeruginosa [22] = assay: Antibacterial activity against cystic fibrosis isolate Pseudomonas aeruginosa C25 assessed as fold reduction in MIC in presence of berberine by broth microdilution method; type: functional; in short: as §4
Pseudomonas aeruginosa [23] = assay: Antibacterial activity against wild type Pseudomonas aeruginosa K767 assessed as reduction in bacterial growth rate in presence of berberine; type: functional, organism-based; in short: as §3
Pseudomonas aeruginosa [24] = assay: Bactericidal activity against wild type Pseudomonas aeruginosa K767 persisters assessed as reduction in CFU at 20 times MIC incubated for 24 hrs by planktonic persistance assay; type: functional
In short: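 Stationary-phase overnight LB cultures at 37 °C were exposed to tobramycin 20xMIC, alone or with berberine 80 µg/mL, for 24 h at 37 °C. At 0, 7 and 24 h, aliquots were PBS-washed, 10-fold diluted and plated on antibiotic-free CLED agar, and survivor CFUs were counted after 24 h at 37 °C. Mean of two biological replicates ± SD.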

Pseudomonas aeruginosa [25] = assay: Antibacterial activity against clinical isolate Pseudomonas aeruginosa C54 assessed as log reduction in tolerant cell in presence of berberine by broth microdilution method; type: functional; in short: as §1
Pseudomonas aeruginosa [26] = assay: Antibacterial activity against clinical isolate Pseudomonas aeruginosa C84 assessed as log reduction in tolerant cell in presence of berberine by broth microdilution method; type: functional; in short: as §1
Pseudomonas aeruginosa [27] = assay: Antibacterial activity against Pseudomonas aeruginosa NC01 cystic fibrosis assessed as reduction in bacterial growth; type: functional
Pseudomonas aeruginosa [28] = assay: Antibacterial activity against clinical isolate Pseudomonas aeruginosa C54 assessed as fold reduction in MIC in presence of berberine by broth microdilution method; type: functional; in short: as §4
Pseudomonas aeruginosa [29] = assay: Antibacterial activity against Pseudomonas aeruginosa NC06 cystic fibrosis assessed as reduction in bacterial growth; type: functional
Pseudomonas aeruginosa [30] = assay: Antibacterial activity against Pseudomonas aeruginosa NC10 cystic fibrosis assessed as reduction in bacterial growth; type: functional

COc1ccc2cc3[n+](cc2c1OC)CCc1cc2c(cc1-3)OCO2 [BERBERINE]
Activity (Pseudomonas aeruginosa [1]): 100% | fold change (FC) [2]: 10 | Activity (Pseudomonas aeruginosa [3]): 50%

NC[C@H]1O[C@H](O[C@H]2[C@H](O)[C@@H](O[C@H]3O[C@H](CO)[C@@H](O)[C@H](N)[C@H]3O)[C@H](N)C[C@@H]2N)[C@H](N)C[C@@H]1O [TOBRAMYCIN]
MIC (Pseudomonas aeruginosa [4]): 32 µg/mL (≈ 68.4 µM) | log(activity) (Pseudomonas aeruginosa [5]): 3 | MIC (Pseudomonas aeruginosa [6]): 0.25 µg/mL | Activity (Pseudomonas aeruginosa [7]): Active | Activity (Pseudomonas aeruginosa [8]): 250000 CFU/ml | MIC (Pseudomonas aeruginosa [9]): 0.5 µg/mL (≈ 1.07 µM) | MIC (Pseudomonas aeruginosa [10]): 0.5 µg/mL | log(activity) (Pseudomonas aeruginosa [11]): 2.5 | fold change (FC) (Pseudomonas aeruginosa [12]): 2 | MIC (Pseudomonas aeruginosa [13]): < 0.125 µg/mL | fold change (FC) (Pseudomonas aeruginosa [14]): 4 | log(activity) (Pseudomonas aeruginosa [15]): 3 | log(activity) (Pseudomonas aeruginosa [16]): 2 | log(activity) (Pseudomonas aeruginosa [17]): 1 | MIC (Pseudomonas aeruginosa [18]): 8 µg/mL | fold change (FC) (Pseudomonas aeruginosa [19]): 4 | fold change (FC) (Pseudomonas aeruginosa [20]): 4 | MIC (Pseudomonas aeruginosa [21]): 16 µg/mL | fold change (FC) (Pseudomonas aeruginosa [22]): 16 | Activity (Pseudomonas aeruginosa [23]): Active | log(activity) (Pseudomonas aeruginosa [24]): 4.11e+07 | log(activity) (Pseudomonas aeruginosa [25]): 1.5 | log(activity) (Pseudomonas aeruginosa [26]): 0.5 | MIC (Pseudomonas aeruginosa [27]): 16 µg/mL (≈ 34.2 µM) | fold change (FC) (Pseudomonas aeruginosa [28]): 2 | MIC (Pseudomonas aeruginosa [29]): 2 µg/mL (≈ 4.28 µM) | MIC (Pseudomonas aeruginosa [30]): 1 µg/mL (≈ 2.14 µM)
